MIN6 prolif = inducers of MIN6 beta-cell proliferation, primary screen, ATP luminescence, uHTS; MIN6 cells proliferation, ATPlite luminescence, 48 h; cells starved in 0.2% serum; 100% = growth in 10% serum; proliferation, % at 10 µM; actives 0.29% (n = 330,000);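 active means compounds whose signal lies at least 3.5 SD above the mean of all wells on their plate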
SENP1 FRET inh = human SENP1 catalytic domain inhibitors, primary screen, biochemical, FRET, uHTS; AID 624204, 2012; Sentrin-specific protease 1 (Homo sapiens), Q9P0U3; inhibition, % at 10 µM; actives 0.21% (n = 360,000); recombinant SENP1 catalytic domain, CyPet-SUMO1-YPet FRET cleavage;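 active means inhibition at least 30% at 10 µM, raw YFP signal under a set limit, fluorescence ratio 0.5 to 1.5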
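system = hSENP1 catalytic domain, recombinant | reagent = SFCypet-SUMO1-SFYpet substrate at 25 nM | doses = one dose per compound, 10 µM, 0.5% DMSO | incubation = enzyme reaction for 50 min at room temperature, dark | measured by = FRET, CFP and YFP emission | controls = no-enzyme low, enzyme-DMSO high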
DAGLB inh = DAGLB lipase inhibitors, primary screen, biochemical, fluorescence, HTS. Diacylglycerol lipase-beta (Homo sapiens), Q8NCG7. HEK293T DAGLB membrane lysate, EnzChek fluorogenic substrate. inhibition, % at 5.17 µM. actives 0.059% (n = 340,000). AID 504411, 2011; in the data active means inhibition above about 34%
CendR NRP1 mod = modulators of CendR peptide binding to NRP-1, primary screen, biochemical, fluorescence polarization, uHTS | FAM-RPARPAR peptide binding to NRP-1 | inhibition, % at 25 µM | actives 0.85% (n = 360,000) | AID 602438, 2012;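 active means inhibition or corrected inhibition above about 18%, plus a signal ratio from 0.5 to 1.5, limit read from the data, passing the limit was not always enough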
Target sequence (O14786 whole entry, looked up): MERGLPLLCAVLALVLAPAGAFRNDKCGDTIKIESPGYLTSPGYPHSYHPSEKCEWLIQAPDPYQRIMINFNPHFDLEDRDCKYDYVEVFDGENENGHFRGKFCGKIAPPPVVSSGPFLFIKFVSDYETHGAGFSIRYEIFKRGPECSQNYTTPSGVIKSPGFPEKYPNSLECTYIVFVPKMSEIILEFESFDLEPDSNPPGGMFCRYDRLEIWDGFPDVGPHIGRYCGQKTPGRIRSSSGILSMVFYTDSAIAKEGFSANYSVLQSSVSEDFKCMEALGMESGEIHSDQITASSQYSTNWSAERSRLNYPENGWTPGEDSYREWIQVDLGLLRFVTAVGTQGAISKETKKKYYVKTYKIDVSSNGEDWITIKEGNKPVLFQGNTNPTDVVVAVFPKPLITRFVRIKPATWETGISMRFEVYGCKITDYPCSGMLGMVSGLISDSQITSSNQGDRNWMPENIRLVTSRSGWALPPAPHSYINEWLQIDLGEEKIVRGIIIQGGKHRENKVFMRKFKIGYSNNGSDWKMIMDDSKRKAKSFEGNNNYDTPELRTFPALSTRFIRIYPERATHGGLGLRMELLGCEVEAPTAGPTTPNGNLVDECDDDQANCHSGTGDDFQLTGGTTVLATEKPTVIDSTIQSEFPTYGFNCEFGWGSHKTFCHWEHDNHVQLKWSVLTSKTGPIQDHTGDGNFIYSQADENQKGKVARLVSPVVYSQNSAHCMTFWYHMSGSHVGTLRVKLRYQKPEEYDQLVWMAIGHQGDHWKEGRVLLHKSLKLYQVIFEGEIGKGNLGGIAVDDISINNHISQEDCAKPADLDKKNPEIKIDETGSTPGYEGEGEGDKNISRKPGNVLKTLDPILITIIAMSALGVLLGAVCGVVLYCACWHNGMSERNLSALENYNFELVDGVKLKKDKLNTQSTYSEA
MT1-MMP act inh = blockers of MT1-MMP proenzyme processing, primary screen, HT1080 RFP-PRO-GFP cells, GFP/RFP fluorescence; GFP/RFP ratio fluorescence, overnight; percent of plate control window, DMSO zero; AID 651647, 2012; GFP/RFP ratio change, % at 20 µM; Matrix metalloproteinase-14 (Homo sapiens), P50281; actives 0.061% (n = 360,000);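 active means GFP/RFP ratio change of at least 30% with cell ATP level not reduced by more than half and red fluorescence within 50% of control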
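Assay system: HT1080 RFP-PRO-GFP cells. Benchmarks: DMSO vehicle wells and RFP-L50D-GFP reporter cell wells. Times: overnight cell settling, then overnight compound exposure, 37 °C, 5% CO2. Compound: 20 µM single dose, 1% DMSO. Read-out basis: GFP/RFP fluorescence ratio.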
Myeloid diff 2 = induction of myeloid progenitor differentiation, primary screen, cell-based, flow cytometry, MLPCN library; actives 1% (n = 360,000); calls only at 10 µM; ER-HoxA9 myeloid progenitors, lysozyme-GFP differentiation; AID 624256, 2012;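 active means normalized GFP-positive differentiation at or above the plate's own cutoff, the solvent-only control mean plus 3 SD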;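 further: cells exposed to compound for four days before flow analysis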
A number is an active result; n = inactive; x = no result given; + = active, no number; ! = not confirmed by another sample. Rows were chosen to be rich in hits. Some 2.4% of all compounds tested hit in one or more screens of this group.

SMILES	MIN6 prolif	SENP1 FRET inh	DAGLB inh	CendR NRP1 mod	MT1-MMP act inh	Myeloid diff 2
COc1ccccc1Nc1ccc2c(O)cc(S(=O)(=O)O)cc2c1	x	n	n	71	n	n
Cc1cc(NC(=O)CSc2nc(N)c(NC(=O)c3ccccc3)c(=O)[nH]2)no1	n	n	n	n	n	n
CC1CC(C)CN(CCCNC(=O)CCNC(=O)Cn2ccc3ccccc3c2=O)C1 (stereo unspecified)	n	n	n	n	n	n
CN1CCN(S(=O)(=O)Cc2ccc(Cl)cc2)CC1	n	n	n	n	n	n
COc1ccc(N2CCN(C(=O)c3ccc(S(=O)(=O)N4CCOCC4)cc3)CC2)cc1	n	n	n	n	n	+
Cc1ccc(C)c(NC(=O)c2cc([N+](=O)[O-])cc([N+](=O)[O-])c2)c1	n	n	n	n	n	n
O=S(=O)(O)c1cc(O)c2cc(Nc3ccccc3)ccc2c1	x	n	n	42	n	n
Cc1ccc2c(c1)c1c3n2CCCN(Cc2ccccc2)C3CCC1 (stereo unspecified)	n	n	n	n	x	+
Cc1nn(-c2ccccc2)c(C)c1/C=N\N1CCN(c2ccc(Cl)cc2)CC1	n	n	n	25.1	n	n
CSc1nsc(SCC(=O)N2CCc3ccccc32)n1	n	n	n	18.6	n	n
O=C(N/N=C/C1=C(N2CCOCC2)C(=C\c2ccccc2)/CC1)Nc1ccccc1	n	n	n	n	n	n
CCOC(=O)CSc1nnc2c3ccccc3n(C)c2n1	n	n	n	26	n	n
CC1CCN(C(=O)c2ccc(CNS(=O)(=O)c3ccc(C(C)(C)C)cc3)cc2)CC1	n	n	n	n	n	n
Cc1cc(Br)cn2c(Cc3ccsc3)c(C(C)(C)C)nc12	x	n	x	48.6	n	n
O=[N+]([O-])c1cc(C=Nc2cccc3c(O)cccc23)ccc1Cl	n	x	x	x	x	x
COc1cc(CC(=O)N2CCN(S(=O)(=O)c3ccc(C(C)C)cc3)CC2)cc(OC)c1OC	x	n	n	n	n	n
CSc1ccc(C2=C/C(=C3/SC(=S)NC3=O)c3ccccc3O2)cc1	x	n	n	n	n	+
COc1ccc(NC(=O)c2ccc(COc3ccccc3OC)o2)cc1OC	n	n	n	n	n	n
CC1(C)CC(=O)C(C=Nc2ccc(O)c(N=CC3=C(O)CC(C)(C)CC3=O)c2)=C(O)C1	n	n	n	n	n	n
Cn1c(SCC(=O)NC(=O)NCc2ccccc2)nnc1C(F)(F)F	n	n	n	n	n	n
O=C(Nc1nnc(SCc2ccccc2)s1)C1=COCCO1	n	n	n	24	n	n
CCCn1cnc2c1c(=O)n(CCCCC(C)=O)c(=O)n2C	n	n	n	31.7	n	n
CN1CCN(CC(=O)c2ccccc2F)CC1	n	n	n	17	n	n
COC(=O)CNc1ccc2c(c1)OCO2	n	n	n	25	n	n
CN(C)c1ccc(/C=C/C=C2/SC(=S)N(c3ccccc3)C2=O)cc1	n	72	n	n	n	x
SMILES	MIN6 prolif	SENP1 FRET inh	DAGLB inh	CendR NRP1 mod	MT1-MMP act inh	Myeloid diff 2
CCOC(=O)C[C@@H]1OC[C@H](C)N1S(=O)(=O)c1ccc(C)cc1	x	n	x	n	n	n
Cc1sc(NC(=O)c2ccc(OCC(C)C)cc2)c(C(N)=O)c1-c1ccc(Cl)cc1Cl	n	n	n	n	n	n
CCN1CCN(c2ncc(C(=O)N3CCN(c4ccccc4OC)CC3)c3ccccc23)CC1	x	n	n	21.6	n	n
O=C(Nc1nc2ccccc2[nH]1)c1ccc(Cl)c(S(=O)(=O)N2CCCC2)c1	n	n	n	34	n	n
CC(=O)OCCNc1cc(SCc2ccco2)c2nonc2c1[N+](=O)[O-]	x	n	n	27	n	n
COC(=O)[C@H](C)N(Cc1ccc(Cl)c(Cl)c1)S(=O)(=O)CCNC1CCCC1	x	n	n	n	n	n
CCOc1ccc(NC(=O)CN2CCN(CC(=O)Nc3ccc(Cl)c(C(F)(F)F)c3)CC2)cc1	n	n	n	21	n	n
COC(=O)N[C@@H]1C[C@H]2[C@@H]3CC[C@H]4C[C@@H](OC)CC[C@]4(C)[C@H]3CC[C@]12C	n	n	n	28	n	n
Cc1nc(Cc2nnc(SCC(=O)N3CCN(c4ccc(F)cc4)CC3)o2)cs1	n	n	n	n	n	n
N#Cc1c(C(F)(F)F)cc(-c2ccco2)nc1SCc1ccncc1	n	n	n	n	n	+
COc1cc(F)ccc1-c1csc(C(C)(O)c2ccc(F)c(F)c2)n1 (stereo unspecified)	x	n	x	n	n	n
Nc1ccc2c(O)cc(S(=O)(=O)O)cc2c1	x	n	n	28	n	n
CCN(C(=O)c1ccc(C(C)(C)C)cc1)c1nnc(Cn2nnc3ccccc32)s1	n	n	n	n	n	+
COc1cc(C=C(c2nc3ccccc3s2)c2nc3ccccc3s2)ccc1O	n	n	n	n	n	n
COc1cccc(CNC(=O)CCC2CCCN(C(=O)C3=CC(=O)CC(C)(C)O3)C2)c1 (stereo unspecified)	n	n	n	38	n	n
COc1cc2cnc(-c3ccccc3)c(-c3cccc(C(F)(F)F)c3)c2cc1OC	n	n	n	n	n	n
C=CCC(=O)N1CCC(n2nccc2NC(=O)CCOc2ccccc2)CC1	n	n	n	27.8	n	n
Cn1c(=O)c2cc(NC(=O)CCc3ccccc3)ccc2n1Cc1cccc(C(F)(F)F)c1	x	n	x	n	n	n
O=C(CN(Cc1ccc(F)cc1)C(=O)CCC(=O)Nc1nccs1)NCC1CCCO1 (stereo unspecified)	n	n	n	n	n	+
CC(NC(=O)c1ccco1)C(=O)N1CCc2ccccc2C1 (stereo unspecified)	n	n	n	n	n	+
COc1ccc(C(=O)c2sc3nc(-c4ccccc4)ccc3c2N)cc1OC	n	n	n	n	n	+
COc1ccc(CC(=O)NCCS(=O)(=O)N2CCN(c3ccccc3)CC2)cc1OC	n	n	n	n	n	n

Screening data (PubChem BioAssay)
